Consider 18 compounds from PubChem BioAssay.

Molecules are shown by their SMILES. A number with no mark means an inactive call. Results filed as inconclusive are left out. Active and inactive are the calls of the source.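 The calls were made as follows, unless noted: active = growth inhibition above 25% in both replicates, a cutoff set 3 SD above the mean; inconclusive = above 25% in only one replicate; inactive = the rest.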

Experiment [1] is described as follows: S. cerevisiae growth inhibition in permissive medium (OD615), pilot counter-assay for S. cerevisiae lifespan shortening project, permissive growth control (AID 705). As to conditions: OD615, 24 h, at 10 µM, active compounds read high. The method in brief:
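System: Engineered DeaD yeast | Buffer or medium: SC raffinose/galactose permissive medium | Doses: 10 µM single dose, 0.25% DMSO | Times: 24 h exposure, 30 °C | Measured by: OD615 turbidity read | Read-out: Yeast growth inhibition indicated by reduced 24 h OD615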

Experiment [2] is described as follows: S. cerevisiae growth inhibition in restrictive medium, OD615, pilot screen, restrictive growth control, yeast lifespan reduction project (AID 706;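 active = growth inhibition above a set limit, 3 SD over mean compound inhibition, in both replicates, cut at about 43% in these data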;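 also: modified DeaD lifespan yeast strain shifted to restrictive glucose medium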). As to conditions: OD615, 48 h, at 10 µM, active compounds read high. The method in brief: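 Assay system: engineered S. cerevisiae DeaD strain; Buffer or medium: CSMM-D glucose medium; Dosing: 10 µM compound, 0.25% DMSO; Times: cell pre-growth 4 h, compound exposure 48 h, 30 °C; Detection: absorbance (optical density) measured at 615 nm.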

The nature of experiment [3]: doxorubicin toxicity protection in MRP-1 cells – H69AR cells, CellTiter-Glo, duplicate, MRP-1 activator project, pilot screen (AID 807;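 active = viability increase at or above a cutoff of the median across tested compounds plus 3 SD, cut at about 8.5% in these data, passing the limit was not always enough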;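 also: compound pretreatment 18-22 h then 72 h combined with doxorubicin; 0% = doxorubicin alone and 100% = vehicle without doxorubicin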). The settings on record: H69AR viability with doxorubicin, CellTiter-Glo luminescence; at 10 µM; active compounds read high. (Cellular ATP, detected with luciferase, serves as a proxy for viable cell number.)
The nature of experiment [4]: viability of HCT116 without oncogenic beta-catenin – human colon tumor cells, pilot screen (AID 823;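 active = cell viability at or below a set limit in both duplicate runs, the limit being the all-compound median minus 4 SD, cut at about 23% in these data, passing the limit was not always enough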;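 also: 0% = wells killed by 20 µM Hyamine and 100% = untreated DMSO cell wells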). As to conditions: HCT116 beta-catenin knockout viability, CellTiter-Glo, 60 h; at 10 µM; active compounds read low.
A short description of experiment [5]: viability of PTEN-null HCT116 cells – cell-based, HCT116 clonal line, CellTiter-Glo, pilot screen (AID 824;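 active = viability at or below 27.92% in each of two runs, the all-compound median minus 4 SD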;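 also: 0% = 20 µM Hyamine control and 100% = vehicle cell control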). The settings on record: HCT116 PTEN-deleted viability, 60 h, at 10 µM, active compounds read low.
Experiment [6] can be described thus: RAM pathway blockade in budding yeast – dse1pr::URA3 reporter, 5-FOA selection, pilot screen (AID 869;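 active = inhibition over a set limit, the all-compound mean plus 3 SD, in both replicate runs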;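 also: 0% = DMSO wells with no growth and 100% = 10 µM 1-NA-PP1 with full growth; RAM network block rescues cells from 5-FOA so hits raise OD615 growth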). As to conditions: S. cerevisiae dse1pr::URA3 5-FOA growth, OD615, 2 d; at 10 µM; active compounds read high; strain carries analog-sensitive mutant Cbk1 kinase.
The nature of experiment [7]: RAM signaling pathway blockade in yeast – S. cerevisiae, Pdr1DBD-CYC8 efflux-inhibited sensitized strain, primary screen (AID 1298;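 active = RAM network inhibition above 8.4% in each of two replicates, 3 SD over the compound average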;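 also: 0% = DMSO untreated cells without growth and 100% = 10 µM 1-NA-PP1 full growth; higher means more yeast growth rescued from 5-FOA killing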). As to conditions: S. cerevisiae cbk1-as DSE1-URA3 strain, 5-FOA growth OD615, 2 d; at 50 µM; active compounds read high.

For orientation: viability means a read-out of living cells in per cent, often relative to untreated cells. As a reminder, the inhibition is the drop in the measured response relative to a control, in per cent. With `CCN(CC)S(=O)(=O)c1ccc(C(=O)OCC(=O)N2CCN(C(=O)c3ccco3)CC2)cc1`, the growth inhibition in experiment [1] is -8.4%; in experiment [2] it was -3.91%. Besides, in experiment [3], the viability increase was 0.34%. Moreover, the viability in experiment [4] was 89.7%; in experiment [5] it was 93.6%. The inhibition in experiment [6] was 1.86%. Besides, the RAM network inhibition in experiment [7] was 1.24%.

Consider `O=C(NCCCN1CCCC1=O)c1ccc2c(c1)ncn2C1CCCCC1`, for which the growth inhibition was 0.37% in experiment [1] and 2.91% in experiment [2]. For the same compound, in experiment [3], the viability increase was 1.87%. In addition, the viability in experiment [4] was 105%; in experiment [5], 109%. Besides, the inhibition in experiment [6] is 0.03%. For the same compound, in experiment [7], the RAM network inhibition was 10.9%.

Take `C=CCn1c(O)c(C2=c3ccccc3=NC2=O)s/c1=N/c1nccs1`: the results for the growth inhibition in experiment [1] and in experiment [2] were -9.64% and -9.09%, respectively. Besides, the viability increase in experiment [3] is -7.95%. Further, the results for the viability in experiment [4] and in experiment [5] were 42.1% and 36%, respectively. The inhibition in experiment [6] was 0.115%. For the same compound, the RAM network inhibition in experiment [7] was 5.25%.

With `COc1cc(C2N(c3ccc(Cl)cc3)C(=O)C3CCCN32)cc(OC)c1OC` (stereo unspecified), the values for the growth inhibition in experiment [1] and in experiment [2] were -6.9% and -0.835%, respectively. Besides, in experiment [3], the viability increase was -2.09%. Moreover, the viability in experiment [4] is 101%; in experiment [5] it was 97.6%. The inhibition in experiment [6] is 2.28%. In addition, the RAM network inhibition in experiment [7] is 0.21%.

For `CCN(CC)CCN1C(=O)c2ccccc2NC1c1cccc(F)c1` (stereo unspecified), the values for the growth inhibition in experiment [1] and in experiment [2] were -8.46% and 1.83%, respectively. In experiment [3], the viability increase is -2.21%. For the same compound, the viability in experiment [4] is 84.4%; in experiment [5] it was 91.4%. For the same compound, in experiment [6], the inhibition was 0.75%. Besides, the RAM network inhibition in experiment [7] was 8.87%.

For `O=C(CSc1nnc(COc2ccccc2)o1)Nc1nccs1`, the growth inhibition was 6.56% in experiment [1] and 4.11% in experiment [2]. Also, the viability increase in experiment [3] was -2.31%. Also, the viability in experiment [4] is 95.6%; in experiment [5] it was 96.4%. In addition, the inhibition in experiment [6] was 1.78%. Further, in experiment [7], the RAM network inhibition is 3.24%.

Regarding `Cc1cc(OCC(=O)Nc2cc(-c3nn4c(C)nnc4s3)ccc2C)ccc1Cl`, the growth inhibition in experiment [1] was 2.82%; in experiment [2], 27.5%. In experiment [3], the viability increase is -0.6%. Also, the viability in experiment [4] is 95.6%; in experiment [5] it was 82%. For the same compound, in experiment [6], the inhibition was 2.49%. The RAM network inhibition in experiment [7] was 6.32%.

Consider `CCC(=O)NCCn1c(C)cc2ccccc21`, for which the figures for the growth inhibition in experiment [1] and in experiment [2] were 8.84% and 11.4%, respectively. In addition, the viability increase in experiment [3] was -0.96%. For the same compound, the viability was 104% in experiment [4] and 92% in experiment [5]. Also, the inhibition in experiment [6] was 1.91%. Further, in experiment [7], the RAM network inhibition is -0.46%.

Turning to `COc1cccc(-c2nc(CS(=O)CC(=O)NCc3ccc4c(c3)OCO4)c(C)o2)c1` (stereo unspecified), the growth inhibition is -3.78% in experiment [1] and 14.7% in experiment [2]. Further, the viability increase in experiment [3] is 0.74%. Moreover, the figures for the viability in experiment [4] and in experiment [5] were 97.2% and 101%, respectively. In experiment [6], the inhibition is 3%. For the same compound, the RAM network inhibition in experiment [7] is 4.76%.

`CCc1ccc(C2CC(c3ccc(F)cc3)Nc3nc(N)nn32)cc1` (stereo unspecified): the growth inhibition is -4.34% in experiment [1] and 9.52% in experiment [2]. For the same compound, the viability increase in experiment [3] was -0.06%. Further, the figures for the viability in experiment [4] and in experiment [5] were 103% and 95.4%, respectively. Moreover, the inhibition in experiment [6] is -0.41%. In experiment [7], the RAM network inhibition is 7.69%.

For the compound `COC(=O)CCC(=O)Nc1nc(-c2ccccc2)cs1`, the growth inhibition in experiment [1] is -18.5%; in experiment [2] it was -17.9%. For the same compound, in experiment [3], the viability increase is -0.35%. The figures for the viability in experiment [4] and in experiment [5] were 99% and 99.1%, respectively. Besides, the inhibition in experiment [6] is 0.475%. In experiment [7], the RAM network inhibition is 11%.

For the compound `CCOc1ccc(-n2c(SCc3ccc(C(=O)OC)o3)nc3c(c2=O)SCC3)cc1`, the results for the growth inhibition in experiment [1] and in experiment [2] were -21.2% and -16.2%, respectively. In experiment [3], the viability increase was -2.41%. Besides, the viability was 81.3% in experiment [4] and 72.7% in experiment [5]. The inhibition in experiment [6] is 2.39%. Further, the RAM network inhibition in experiment [7] is 6.94%.

Regarding `COC(=O)c1ccc(N2C(=O)CC(Sc3n[nH]c(C)n3)C2=O)cc1` (stereo unspecified), the growth inhibition in experiment [1] was 38.2% (active); in experiment [2], 19%. In experiment [3], the viability increase is 1.12%. Moreover, the viability in experiment [4] was 96.6%; in experiment [5], 93.2%. In addition, in experiment [6], the inhibition was 1.42%. Moreover, the RAM network inhibition in experiment [7] is 2.32%.

As for `COc1ccc(S(=O)(=O)n2nc(-c3cc(OC)c(OC)c(OC)c3)cc2N)cc1OC`, the results for the growth inhibition in experiment [1] and in experiment [2] were -12% and 12.7%, respectively. Further, the viability increase in experiment [3] is -3.64%. Besides, the results for the viability in experiment [4] and in experiment [5] were 56.3% and 74.8%, respectively. For the same compound, the inhibition in experiment [6] is 0.16%. The RAM network inhibition in experiment [7] is 5.52%.

For the compound `CCOC(=O)c1sc(NC(C)=O)cc1C`, the results for the growth inhibition in experiment [1] and in experiment [2] were -1.26% and 4.88%, respectively. For the same compound, the viability increase in experiment [3] is 0.69%. For the same compound, the viability was 115% in experiment [4] and 96% in experiment [5]. Also, the inhibition in experiment [6] is 0.47%. Also, the RAM network inhibition in experiment [7] was 1.02%.

Consider `COc1cc(OC)cc(C(=O)Nn2cc(C(=O)N3CCN(C)CC3)c3ccccc3c2=O)c1`, for which the growth inhibition is -6.21% in experiment [1] and -7.65% in experiment [2]. Besides, the viability increase in experiment [3] was -0.92%. The viability in experiment [4] is 105%; in experiment [5], 93.1%. Further, the inhibition in experiment [6] is 1.17%. In experiment [7], the RAM network inhibition was 3.86%.

Consider `Cc1ccc(CN2C(=O)/C(=C3\SC(N4CCOCC4)=NC3=O)c3cc(Br)ccc32)cc1`, for which the growth inhibition is -10.5% in experiment [1] and -12.1% in experiment [2]. For the same compound, the viability increase in experiment [3] was -1.85%. Besides, the viability in experiment [4] is 76.7%; in experiment [5], 79.7%. Besides, the inhibition in experiment [6] was 0.615%. The RAM network inhibition in experiment [7] was 9.54%.

For the compound `COC(=O)C1=C(N)OC2=C(C(=O)CC(C)(C)C2)C1c1cccnc1` (stereo unspecified), the growth inhibition in experiment [1] was -3.42%; in experiment [2] it was -15.1%. In experiment [3], the viability increase is -1.92%. The viability in experiment [4] was 95.4%; in experiment [5], 90.4%. Besides, the inhibition in experiment [6] was 0.305%. Also, the RAM network inhibition in experiment [7] is 2.43%.
